Data published in ChEMBL document CHEMBL5335782, “Discovery of new imidazotetrazinones with potential to overcome tumor resistance” (Eur J Med Chem, 2023).
Each block holds one compound with its values, some of them ahead of it. The source made the active and inactive calls. The rule behind the calls is not given here.

Experiments:
[1] = Antiproliferative activity against MGMT-expressing human U373M cells assessed as inhibition of cell growth measured after […] by MTT assay; assay type: functional
In short: (§1)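 Cells seeded at 6.5×10^2/well, left overnight, then exposed to vehicle or agent (n = 4-8; final 0.5–1000 μM; DMSO stocks of 50 or 10 mM diluted in medium). MTT read at time of addition and after 6 days at 37 °C, 5% CO₂. MTT 0.4 mg/mL for 4 h, formazan taken up in DMSO, A550. GI50 from non-linear regression; mean ± SD of >3 experiments.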

HCT-116 [2] = assay: Antiproliferative activity against MMR-deficient human HCT-116 cells assessed as inhibition of cell growth measured after […] by MTT assay; assay type: functional; in short: as §1
[3] = Antiproliferative activity against human U373V cells assessed as inhibition of cell growth measured […] by MTT assay; assay type: functional; in short: as §1
[4] = Permeability of the compound assessed as drug recovery measured after 6 hrs by PAMPA assay; assay type: ADME; conditions: read-out: Drug recovery
In short: (§2)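 PAMPA passive-diffusion assay run as contract research under the provider's protocols, with control compounds. After 6 h incubation, permeability (Pe) and percentage recovery determined.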

[5] = Half life in human liver microsomes in presence of NADPH; assay type: ADME, Microsome
HCT-116 [6] = assay: Induction of cell cycle arrest in MMR-deficient human HCT-116 cells assessed as accumulation of cells at sub-G1 phase at 100 uM measured after 120 hrs by propidium iodide staining based flow cytometry (Rvb ~5%); assay type: functional
[7] = Half life of the compound in phosphate buffered saline at pH 7.4 by 1H NMR spectroscopic analysis; assay type: physicochemical
In short: (§3)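 Half-life followed by ¹H NMR spectroscopy in phosphate buffers at pH 7.4 or 5.5.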

U373V [8] = assay: Induction of cell cycle arrest in human U373V cells assessed as accumulation of cells at sub-G1 phase at 100 uM measured after 120 hrs by propidium iodide staining based flow cytometry; assay type: functional
[9] = Permeability of the compound measured after 6 hrs by PAMPA assay; assay type: ADME; conditions: read-out: permeability; in short: as §2
U373M [10] = assay: Induction of cell cycle arrest in MGMT-expressing human U373M cells assessed as accumulation of cells at sub-G1 phase at 100 uM measured after 120 hrs by propidium iodide staining based flow cytometry; assay type: functional
[11] = Half life in rat liver microsomes in presence of NADPH; assay type: ADME, Microsome
[12] = Intrinsic clearance in rat liver microsomes in absence of NADPH; assay type: ADME, Microsome; conditions: read-out: CLH
U373V [13] = assay: Induction of cell cycle arrest in human U373V cells assessed as accumulation of cells at S phase at 100 uM measured after 120 hrs by propidium iodide staining based flow cytometry; assay type: functional
[14] = Drug metabolism in phosphate buffered saline assessed as Tmax of 5-(3-(prop-2-yn-1-yl)triaz-2-en-1-yl)-1H-imidazole-4-carboxamide at pH 7.4 by 1HNMR spectroscopy; assay type: ADME; conditions: buffer
[15] = Half life in human plasma; assay type: ADME, cell-free
[16] = Half life in rat plasma; assay type: ADME, cell-free
[17] = Half life in human liver microsomes in absence of NADPH; assay type: ADME, Microsome
[18] = Half life of the compound in phosphate buffered saline at pH 5 by LC-MS analysis; assay type: physicochemical
In short: (§4)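 Half-life in phosphate buffers at pH 5, 6.8 or 7.4 followed by LC-MS; mean of two independent experiments.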

[19] = Half life in rat liver microsomes in absence of NADPH; assay type: ADME, Microsome
[20] = Half life of the compound in phosphate buffered saline at pH 6.8 by LC-MS analysis; assay type: physicochemical; in short: as §4
U373M [21] = assay: Induction of cell cycle arrest in MGMT-expressing human U373M cells assessed as accumulation of cells at S phase at 100 uM measured after 120 hrs by propidium iodide staining based flow cytometry; assay type: functional
[22] = Drug metabolism in phosphate buffered saline assessed as half life of 5-(3-(prop-2-yn-1-yl)triaz-2-en-1-yl)-1H-imidazole-4-carboxamide at pH 7.4 by 1HNMR spectroscopy; assay type: ADME; conditions: buffer
HCT-116 [23] = assay: Induction of cell cycle arrest in MMR-deficient human HCT-116 cells assessed as loss of cell cycle integrity at 100 uM measured after 120 hrs by propidium iodide staining based flow cytometry; assay type: functional
[24] = Ratio of permeability across dog MDCK cells transfected with MDR1 to permeability across wild type dog MDCK cells; assay type: ADME, cell-based, Canis lupus familiaris
[25] = Induction of cell cycle arrest in MGMT-expressing human U373M cells assessed as accumulation of cells at G2/M phase at 100 uM measured after 120 hrs by propidium iodide staining based flow cytometry (Rvb ~ 15%); assay type: functional
[26] = Intrinsic clearance in human liver microsomes in presence of NADPH; assay type: ADME, Microsome; conditions: read-out: CLH
[27] = Intrinsic clearance in rat liver microsomes in presence of NADPH; assay type: ADME, Microsome; conditions: read-out: CLH
U373V [28] = assay: Induction of cell cycle arrest in human U373V cells assessed as accumulation of cells at G2/M phase at 100 uM measured after 120 hrs by propidium iodide staining based flow cytometry; assay type: functional
[29] = Half life of the compound in phosphate buffered saline at pH 7.4 by LC-MS analysis; assay type: physicochemical; in short: as §4
[30] = Intrinsic clearance in human liver microsomes in absence of NADPH; assay type: ADME, Microsome; conditions: read-out: CLH
[31] = Stability of the compound in phosphate buffered saline at pH 5.5 by 1H NMR spectroscopy; assay type: physicochemical; conditions: buffer; in short: as §3
[32] = Cytotoxicity against human MRC5 cells assessed as inhibition of cell growth measured after 7 days by MTT assay; assay type: toxicity, cell-based; conditions: time 7 day; in short: as §1
[33] = Stability of the compound in phosphate buffered saline at pH 7.4 by 1H NMR spectroscopy; assay type: physicochemical; conditions: buffer; in short: as §3
[34] = Half life of the compound in phosphate buffered saline at pH 5.5 by 1H NMR spectroscopic analysis; assay type: physicochemical; in short: as §3

GI50 (HCT-116 [2]): 16.7 µM
Compound: C#CCn1nnc2c(-c3nc(C(=C)C)cs3)ncn2c1=O
GI50 [1]: 14.2 µM
GI50 [3]: 18.7 µM

GI50 (HCT-116 [2]): 12.2 µM
Compound: C#CCn1nnc2c(-c3nc(CN4CCOCC4)cs3)ncn2c1=O
GI50 [1]: 10.2 µM
GI50 [3]: 23.9 µM

recovery at 6 h [4]: 6.9%
half-life [5]: 77.8 min
half-life [7]: 49 min
Papp at 6 h [9]: 1.38 ×10⁻⁶ cm/s
half-life [11]: 39.3 min
microsomal CLint [12]: 29.2 µL/min/mg
Tmax [14]: 120 min
half-life [15]: 14.5 min
half-life [16]: 25.9 min
half-life [17]: 55.1 min
half-life [18]: > 480 min
half-life [19]: 48.7 min
half-life [20]: 232 min
t1/2 [22]: 270 min
Ratio [24]: 0.93
microsomal CLint [26]: 18.1 µL/min/mg
microsomal CLint [27]: 35.5 µL/min/mg
half-life [29]: 115 min
GI50 (HCT-116 [2]): 28.1 µM
microsomal CLint [30]: 25.2 µL/min/mg
Compound: C#CCn1nnc2c(C(N)=O)ncn2c1=O
GI50 [1]: 26.6 µM
Activity (HCT-116 [6]): 96%
Activity (U373V [8]): Active
Activity (U373M [10]): Active
Activity (U373V [13]): Active
Activity (U373M [21]): Active
Activity (HCT-116 [23]): Active
Activity [25]: 33%
Activity (U373V [28]): Active
GI50 [3]: 30 µM

GI50 (HCT-116 [2]): 21.5 µM
Compound: C#CCn1nnc2c(-c3nc(C(F)(F)F)cs3)ncn2c1=O
GI50 [1]: 25.4 µM
GI50 [3]: 28.2 µM

GI50 (HCT-116 [2]): 25.4 µM
Compound: C#CCn1nnc2c(-c3nc(C(C)C)cs3)ncn2c1=O
GI50 [1]: 19 µM
GI50 [3]: 23.6 µM

recovery at 6 h [4]: 18.5%
Stability [31]: Stable
half-life [5]: 14.2 min
half-life [7]: 88 min
Papp at 6 h [9]: 3.68 ×10⁻⁶ cm/s
half-life [11]: 20.4 min
microsomal CLint [12]: 14.7 µL/min/mg
half-life [15]: 2.97 min
half-life [16]: 3.54 min
half-life [17]: 76.3 min
half-life [18]: > 480 min
Stability [33]: Stable
half-life [19]: 94.3 min
half-life [20]: 214 min
half-life [34]: 7.2 min
Ratio [24]: 1.16
microsomal CLint [26]: 97.8 µL/min/mg
microsomal CLint [27]: 68.5 µL/min/mg
half-life [29]: 169 min
GI50 (HCT-116 [2]): 7.04 µM
microsomal CLint [30]: 18.6 µL/min/mg
Compound: C#CCn1nnc2c(-c3nc(C)cs3)ncn2c1=O
GI50 [1]: 7.44 µM
GI50 at 168 h [32]: 25 µM
GI50 [3]: 8.45 µM

GI50 (HCT-116 [2]): 37 µM
Compound: C#CCn1nnc2c(-c3nc(-c4ccc(S(C)(=O)=O)cc4)cs3)ncn2c1=O
GI50 [1]: 14.7 µM
GI50 [3]: 22 µM

GI50 (HCT-116 [2]): 20.3 µM
Compound: C#CCn1nnc2c(-c3nc(C4CCC4)cs3)ncn2c1=O
GI50 [1]: 25.5 µM
GI50 [3]: 24.2 µM

GI50 (HCT-116 [2]): 14.8 µM
Compound: C#CCn1nnc2c(-c3nc(CC)cs3)ncn2c1=O
GI50 [1]: 9.67 µM
GI50 [3]: 23.5 µM

GI50 (HCT-116 [2]): 17.8 µM
Compound: C#CCn1nnc2c(-c3nc(CO)cs3)ncn2c1=O
GI50 [1]: 14.8 µM
GI50 [3]: 24.4 µM
